Measurements from ChEMBL document CHEMBL1124192, “Cyclopentenylcytosine. A carbocyclic nucleoside with antitumor and antiviral properties” (J Med Chem, 1988).
Converted amounts (≈) assume the structure as drawn.

Columns and labels:
Vaccinia virus [1] = experiment: Degree of inhibition of virus-induced cytopathogenic effect and the degree of cytotoxicity produced by compound against vaccinia lederle CA virus; type: functional, Orthopoxvirus vaccinia
Summary of the method: (§1)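 Southern Research CPE inhibition test in Vero host cells. Confluent monolayers in 96-well plates received drug (minimum seven concentrations, cytotoxic to noncytotoxic) plus virus at 32 CCID50 per 0.1 mL, in triplicate, with cell, virus and drug-cytotoxicity controls. Incubated at 37 °C, 2% CO2. CPE scored microscopically at 3–4 days. VR = 0.1 × sum of CE-grade differences from virus control, halved for partially cytotoxic wells.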

Vaccinia virus [2] = experiment: Dose of compound required to inhibit the vaccinia lederle CA virus induced cytopathogenic effects; type: functional; conditions: Orthopoxvirus vaccinia; read-out: ID50 (the source's name); summary of the method: as §1

With `Nc1ncnc2c1ncn2[C@@H]1O[C@H](CO)[C@@H](O)[C@@H]1O` [VIDARABINE] the Virus rating (Vaccinia virus [1]) was 3.1 and the IC50 (Vaccinia virus [2]) was 9.8 µg/mL (≈ 36.7 µM).
